High-throughput results as filed in PubChem BioAssay.
PMI act: activators of human phosphomannose isomerase. 190,000 tested, 0.005% active. activation factor at 20 µM. purified human PMI, coupled resazurin fluorescence, 20 min; active compounds read high; 1 = vehicle control, 0 substrate-free wells. P34949. AID 1214;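 active = activation factor of 2 or more at 20 µM, relative to plate controls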
Target sequence (P34949 whole entry, looked up): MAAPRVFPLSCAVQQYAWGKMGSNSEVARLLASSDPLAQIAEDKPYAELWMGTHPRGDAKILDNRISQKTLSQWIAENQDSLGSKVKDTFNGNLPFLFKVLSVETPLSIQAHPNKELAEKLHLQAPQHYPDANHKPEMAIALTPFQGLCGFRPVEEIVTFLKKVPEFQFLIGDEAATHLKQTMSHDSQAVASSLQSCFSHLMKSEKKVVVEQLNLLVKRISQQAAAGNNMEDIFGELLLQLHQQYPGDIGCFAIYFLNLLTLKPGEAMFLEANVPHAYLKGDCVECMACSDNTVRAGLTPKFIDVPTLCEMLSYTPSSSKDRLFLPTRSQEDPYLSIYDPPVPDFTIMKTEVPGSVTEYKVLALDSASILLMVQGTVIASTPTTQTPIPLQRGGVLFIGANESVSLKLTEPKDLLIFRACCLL
bCat KO growth: beta-catenin-lacking colon tumor cell growth suppression | viability, % at 10 µM | HCT116 beta-catenin knockout viability, CellTiter-Glo, 60 h; active compounds read low | 140,000 tested, 1.5% active | AID 818;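 active = viability at or under a set limit, the compound median less 4 SD, cut at about 6% in these data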;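 also: 0% = Hyamine 1622 control at 20 µM and 100% = untreated cell control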
HCT116 PTEN-null: growth suppressors of cells with PTEN tumor suppressor deletion | 140,000 tested, 1.2% active | viability, % at 10 µM | AID 827 | HCT116 PTEN-null viability, CellTiter-Glo, 60 h; active compounds read low;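 active = viability at or below a set limit, 4 SD under the median of all tested compounds, cut at about 3.7% in these data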;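 also: PTEN knockout HCT116 line with beta catenin targeted HCT116 as companion control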
PMI act hi M6P: increases human PMI activity with near-saturating mannose 6-phosphate. P34949. coupled PMI enzyme assay, resazurin fluorescence, 20 min; active compounds read high; 1 = untreated enzyme, 0 = substrate-free blank. activation factor at 20 µM. 190,000 tested, 0.34% active;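 active = activation factor of 2 or more at 20 µM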
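Test system – human PMI in coupled enzyme assay · Timing – 20 min incubation at room temperature · Detection – Diaphorase-driven resazurin-to-resorufin fluorescence, excitation 544, emission 590 nm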
Lmaj promast: inhibitors of Leishmania major promastigote growth. inhibition, % at 10 µM. Leishmania major promastigotes, resazurin fluorescence viability. 200,000 tested, 9% active. AID 1063; in the data active = inhibition above about 50%;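 also: promastigotes grown with compound for 44 hours at 28 °C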
Starred values were filed as active, the others as inactive; · = no result given. Shown are actives, neighbours in structure and some others; about 9.6% of the full set was active somewhere.

SMILES | PMI act | bCat KO growth | HCT116 PTEN-null | PMI act hi M6P | Lmaj promast
COc1ccccc1NS(=O)(=O)c1cc(NC(=O)c2cccs2)ccc1N1CCCCC1 | 0.9 | 72.5 | 74.7 | 0.9 | 43.5
O=C(c1n[nH]c2ccccc12)N1CCN(S(=O)(=O)c2ccc3ccccc3c2)CC1 | 1.1 | 86.3 | 68.4 | 1.2 | 55.1*
CCCCN(CC)CCNC(=O)c1nn(-c2ccc(OC)cc2)c(=O)c2c1c1ccccc1n2C | 1 | · | · | 1 | 6.6
O=C(CNCC1CCCCC1)Nc1cccc(S(=O)(=O)N2CCOCC2)c1 | 1.1 | · | · | 1 | 79.3*
Cn1nc(C(=O)NNC(=O)COc2ccccc2)c2ccccc2c1=O | 1.1 | 101.3 | 104.4 | 1 | 55.0*
NNC(=O)c1nc[nH]c1C(=O)Nc1ccccc1[N+](=O)[O-] | 1.3 | · | · | 1.2 | 19.2
Cc1csc(NC(=O)C2CCN(C(=O)c3ccccc3C)CC2)n1 | 1.1 | · | · | 1 | 2.9
Cc1cc(C)nc(-n2nc(C)cc2Nc2ccccc2)n1 | 1 | 39.6 | 45.1 | 1 | 51.8*
O=C(c1ccccn1)N(Cc1cccs1)C1(C(=O)NC2CCCCC2)CCCCC1 | 1.1 | · | · | 1.1 | 6.1
COC(=O)c1cc2ccsc2n1Cc1nc(-c2ccc(Cl)cc2)oc1C | 1 | 72.6 | 77.3 | 1 | 99.0*
O=C(NNS(=O)(=O)c1ccccc1[N+](=O)[O-])c1cccc([N+](=O)[O-])c1 | 1 | 86.1 | 95.2 | 1.1 | -9.5
COc1cc(NC(=O)Cn2ncc(Cl)c(Cl)c2=O)c(C)cc1[N+](=O)[O-] | 1 | · | · | 1 | 89.4*
N#Cc1cc2c([nH]c1=S)CCCCCC2 | 1.3 | 92.8 | 97.1 | 2.1* | -0.9
Fc1ccc(Nc2nc(-c3ccncc3)nc3ccccc23)cc1F | 1.2 | 58.8 | 43.2 | 1.1 | 81.0*
CCN(CC)S(=O)(=O)c1cc(NC(=O)C(C)N(C)CC(=O)Nc2c(C)cccc2C)ccc1C (stereo not given) | 0.9 | 66.6 | 67.3 | 1 | 67.7*
O=C1CCC/C(=N\NC(=O)c2ccc(CSc3cccc4cccnc34)cc2)C1 | 1.1 | · | · | 1 | -4.0
O=C(NCCNC1CCN(Cc2ccccc2)CC1)c1cccs1 | 1 | 91.0 | 96.8 | 1.1 | 88.3*
COc1cccc(OCC(O)CN(CCO)Cc2ccccc2)c1 (stereo not given) | 0.9 | 98.0 | 97.2 | 1 | 24.7
OC(COc1ccccc1)CN1CCN(CC(O)COc2ccccc2)CC1 (stereo not given) | 1.3 | · | · | 1.3 | 87.0*
CCOC(=O)CCC(=O)N1CCOCCOCCN(C(=O)CCC(=O)OCC)CCOCCOCC1 | 1 | 94.2 | 106.6 | 1 | -3.2
O=C(CN1CCN(C2CCCCC2)CC1)Nc1ccccc1-c1ccccc1 | 0.9 | 71.4 | 73.4 | 1 | 58.7*
CC(CN(C)Cc1ccccc1)OC(=O)c1cccc(F)c1 (stereo not given) | 1.6 | 83.3 | 103.2 | 2.4* | -7.2
O=S(=O)(c1ccc(Cl)cc1)N1CCN(C2CCCCCC2)CC1 | 0.9 | 85.3 | 84.6 | 0.9 | 89.7*
c1ccc2c(c1)CCCN2Cc1nnnn1CC1CCCO1 (stereo not given) | 1.5 | 88.9 | 92.3 | 2.1* | -4.4
CCNC(=S)N(Cc1cccs1)Cc1cc2cc(OCC)ccc2[nH]c1=O | 0.9 | 76.0 | 82.3 | 1 | 96.2*
SMILES | PMI act | bCat KO growth | HCT116 PTEN-null | PMI act hi M6P | Lmaj promast
CCCS(=O)(=O)N1CCN(CC2CC3C=CC2C3)CC1 (stereo not given) | 0.9 | 76.4 | 83.5 | 0.9 | 88.1*
Cc1ccc(O)c(C(=O)c2cnc3c(c2)c(C)nn3-c2ccccc2)c1 | 0.9 | 80.4 | 84.8 | 0.8 | 76.8*
CCOC(=O)n1c(=O)n(Cc2c(Cl)cccc2Cl)c2ccccc21 | 0.8 | 69.5 | 66.7 | 0.9 | 1.6
Cc1sc(NC(=O)c2ccco2)nc1-c1ccccc1 | 0.9 | 86.1 | 89.1 | 0.9 | 27.4
CN1CCN(CCCN2c3ccccc3Sc3ccc(Cl)cc32)CC1 | 1 | 9.9 | 12.8 | 0.9 | 99.7*
CCCCn1c(=O)[nH]c(=O)c2c1nc(-c1ccc(CC)c([N+](=O)[O-])c1)n2C | 1.1 | · | · | 1.1 | 84.1*
CCOc1ccc(NC(=O)COc2ccc(C(=O)NCCc3ccccc3)cc2)cc1 | 0.9 | 89.0 | 97.1 | 1 | 8.8
Cc1nc2c(-c3ccc(F)cc3)c(C)nn2c(C)c1CCC(=O)N1CCN(c2ccc(F)cc2)CC1 | 0.9 | 82.1 | 84.1 | 1 | -3.4
O=c1cc(CN2CCN(c3ccccn3)CC2)nc2sccn12 | 0.9 | · | · | 0.9 | 0.8
Cc1cc(NCCO)nc(N2CCOCC2)n1 | 0.8 | 100.3 | 94.8 | 0.9 | -3.4
Cc1ccc(N(CCC(=O)Nc2nnc(C3CC3)s2)S(=O)(=O)c2ccccc2)cc1 | 0.9 | 105.3 | 97.0 | 1 | 53.1*
O=C(CSc1ncnc2c1nnn2-c1ccc(F)cc1)N1CCN(c2ccccc2)CC1 | · | · | · | · | -4.2
Cc1ccccc1NC(=O)COC(=O)CNC(=O)c1sc2ccccc2c1Cl | 0.9 | 87.7 | 87.0 | 0.9 | 87.2*
N#C/C(=C\c1ccc(N2CCCCC2)c([N+](=O)[O-])c1)c1nn(-c2ccccc2)c(N)c1C#N | 0.8 | 93.0 | 62.4 | 0.9 | 98.8*
Cc1cc(C)c(OCC(O)CN2CCN(c3ccccn3)CC2)c(C)c1 (stereo not given) | 1.2 | · | · | 1.1 | -4.5
COc1ccc(OC)c(S(=O)(=O)Nc2ccc(O)c(Sc3ncn[nH]3)c2)c1 | 0.9 | 84.3 | 85.6 | 0.9 | -0.6
O=C(Nn1cnnc1)c1ccccc1CCc1ccccc1 | 0.9 | 108.7 | 87.9 | 0.9 | -1.9
CSCCC(NC(=O)c1cc([N+](=O)[O-])ccc1Cl)C(=O)O (stereo not given) | 1 | 112.4 | 89.4 | 1 | -4.3
CC(C)(C)n1nnnc1C(c1cccnc1)N1CCN(c2ccccn2)CC1 (stereo not given) | 1 | · | · | 1 | 80.8*
Cc1cc(C)c(NC(=O)CN(C2CCCCC2)C2CCCCC2)c(C)c1 | 0.9 | 70.2 | 69.2 | 0.9 | 95.9*
O=C(CSc1nnc(SCc2ccc(Cl)cc2)s1)N/N=C/c1c[nH]c2ccccc12 | 1 | 5.2* | 14.4 | 1 | 64.7*
COc1ccc(CCNC(=O)CC2SC(=NCc3ccccc3)NC2=O)cc1 (stereo not given) | 1 | · | · | 1.1 | -1.6
C=CCNC(=O)c1oc2ccc(S(=O)(=O)N(CC)CC)cc2c1C | 1 | 97.4 | 100.0 | 1 | 98.5*
CSc1nnc(C)c(=O)n1COC(=O)c1ccccc1 | 1 | · | · | 1.1 | 1.2
COc1ccccc1CN(Cc1cc2cc(C)ccc2[nH]c1=O)Cc1nnnn1CC1CCCO1 (stereo not given) | 0.9 | 83.9 | 70.1 | 1 | 30.4
CC(=O)c1nc(N2C(=O)CC(Cc3cccc(C)c3)C2=O)sc1C (stereo not given) | 1 | 83.2 | 85.2 | 1.1 | -2.4
C/C(CCC1CC(C)OC1=O)=N/Nc1nc(-c2ccccc2)cs1 (stereo not given) | 1.4 | 93.5 | 89.2 | 1.7 | 76.2*
